# Source: PubChem (several laboratories)
# CRFR2-BP ag: agonists of CRF-BP/CRF-R2 complex, primary screen, cell-based, HEK293, calcium dye fluorescence, uHTS; calcium dye fluorescence (FLIPR); percent of saturating CRF peptide response; AID 588473, 2011; CRF-binding protein / CRF receptor 2 complex (human); hit rate 0.46% among 350,000; activation, % at 13.2 µM;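 active = activation of at least 50%, plus an integration ratio under a set limit after plate pattern correction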
# CRFBP-R2 block: antagonists of CRF-BP/CRF-R2 complex, primary screen, cell-based, HEK293, calcium dye fluorescence, uHTS; inhibition, % at 11.8 µM; CRF-induced calcium fluorescence; hit rate 0.59% among 350,000; AID 588475, 2011;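 active = inhibition of the ligand-induced calcium signal above about 50% at the single tested concentration, limit read from the data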
# DDE Tn7 FP inh: inhibitors of Tn7 peptide binding to fibrin DD(E), primary screen, biochemical, fluorescence polarization, human fibrin, Tn7 probe; FP displacement of FITC-Tn7 peptide from fibrin DD(E); 0% = median of compound wells per plate; inhibition, % at 8.3 µM; hit rate 0.13% among 370,000; AID 720508, 2013;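 active = inhibition above the mean of compounds falling within the control limits plus 3 SD of them, cut at about 14% in these data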
# Target sequence (P02675 whole entry, looked up): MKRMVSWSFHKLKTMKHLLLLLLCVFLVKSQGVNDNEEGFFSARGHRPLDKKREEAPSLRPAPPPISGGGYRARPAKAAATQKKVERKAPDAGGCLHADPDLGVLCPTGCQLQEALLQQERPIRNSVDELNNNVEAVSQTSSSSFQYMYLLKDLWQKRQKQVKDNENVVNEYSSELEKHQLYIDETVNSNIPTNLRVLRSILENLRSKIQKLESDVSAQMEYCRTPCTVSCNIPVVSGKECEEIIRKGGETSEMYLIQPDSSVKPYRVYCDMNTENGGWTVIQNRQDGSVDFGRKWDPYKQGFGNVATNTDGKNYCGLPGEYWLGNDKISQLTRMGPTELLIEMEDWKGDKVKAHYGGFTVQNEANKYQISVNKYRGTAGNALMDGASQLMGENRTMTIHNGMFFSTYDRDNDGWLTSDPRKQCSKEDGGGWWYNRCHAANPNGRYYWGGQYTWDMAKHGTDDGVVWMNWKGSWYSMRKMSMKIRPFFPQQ
#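 Test system – human fibrin DD(E) · Times – 10 min preincubation, 3 h with tracer, room temperature · Detection – fluorescence polarization of the labelled Tn7 tracer · Measure – percent inhibition normalized to high-control wells · Benchmarks – high control wells with 10 µM unlabelled Aha-Tn7 peptide (full inhibition) · Repeats – singlicate testing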
# DDE Tn6 FP inh: inhibitors of Tn6 peptide binding to fibrin DD(E), primary screen, biochemical, fluorescence polarization, human fibrin, Tn6 probe | hit rate 0.21% among 370,000 | Fibrin DD(E) TRITC-Tn6 fluorescence polarization displacement | Fibrinogen beta chain (Homo sapiens), P02675 | inhibition, % at 8.3 µM;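 active = inhibition above a per-campaign cutoff: mean of compounds within control limits plus 3 SD, cut at about 15% in these data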
# Numbers stand for hits; - = inactive; . = no result given; + = active, no number. Rows were chosen to be rich in hits. Some 1.2% of all compounds tested hit in one or more screens of this group.
SMILES,CRFR2-BP ag,CRFBP-R2 block,DDE Tn7 FP inh,DDE Tn6 FP inh
CCOc1ccc(NS(=O)(=O)c2ccc(C(=O)NCC3(N(C)C)CCCCC3)cc2)cc1,51,-,-,-
COc1cc(/C=N/NC(=O)c2nc(C)cc(C)n2)ccc1O,165,-,-,-
COc1ccc2c(c1OC)C(=O)N1c3ccccc3COC21 (stereo not drawn),-,67,-,-
N#C/C(=C\c1ccc(F)c(F)c1)C(=O)NC1CCCCC1,-,-,-,-
COCCNC(=O)c1onc(CSc2ccccc2C)c1C(=O)O,-,-,-,22
O=C1NC(=S)S/C1=C/c1ccc(Oc2cnccn2)cc1,-,-,-,-
Cc1cccc(C(=O)NC(=S)NNC(=O)Cc2ccccc2)c1,137,-,-,-
N#CC(C#N)=C(Nc1ccc(F)cc1)SCc1cccc(Br)c1,-,69,-,-
CSc1ncccc1C(=O)N(C)CC(=O)Nc1cccc(F)c1,-,100,-,-
Cc1cc2c(cc1C)NC(c1c(C)n(C)n(-c3ccccc3)c1=O)C1=C(CC(C)(C)CC1=O)N2 (stereo not drawn),63,-,-,-
CCCCn1nnnc1C(c1ccccc1)N1CCN(c2cc(C)ccc2C)CC1 (stereo not drawn),.,.,-,-
O=S(=O)(Nc1ccc2c(c1)CCC2)c1cccs1,-,52,-,-
COc1ccccc1N1CCN(C(=O)c2cc3c(C)nn(-c4ccccc4)c3s2)CC1,.,.,-,-
CC(C)c1ccc(NC2CCCN(C(=O)CCN3Cc4ccccc4C3=O)C2)cc1 (stereo not drawn),-,-,-,-
O=C(C1COc2ccccc2O1)N1CCN(c2ccc(C(F)(F)F)cn2)CC1 (stereo not drawn),-,-,-,-
CC(C)(C)NC(=O)C(c1ccccn1)N(C(=O)c1csnn1)C1CCCCC1 (stereo not drawn),-,-,-,-
CCOc1ccc(N(C)c2ccc(/C=C3/SC(=S)NC3=O)cc2)cc1,68,-,-,-
Cc1nn(-c2ccccc2)c2sc(C(=O)NCCc3ccccc3)cc12,.,.,-,-
CC(C)n1ncc2c(C(=O)NCCc3ccc(S(N)(=O)=O)cc3)cc(C3CC3)nc21,-,-,-,-
O=Nc1c(O)n(Cc2c(Cl)cccc2Cl)c2ccccc12,163,-,-,-
CCOC(=O)c1sc2nc3n(c(=O)c2c1C)CCCCC3,-,-,-,-
Cc1nn(C)cc1CN(C)C(=O)c1ccc(OC2CCN(Cc3ccccn3)CC2)cc1,-,57,-,-
Nc1ncnc(NNC(=O)CNC(=O)c2c(F)cccc2Cl)c1[N+](=O)[O-],-,101,-,-
CC(C)CCNC(=O)C1CCN(c2cncnc2)CC1,.,.,-,-
Cc1cc([N+](=O)[O-])ccc1NCc1ccc2c(c1)OCCO2,-,53,-,-
SMILES,CRFR2-BP ag,CRFBP-R2 block,DDE Tn7 FP inh,DDE Tn6 FP inh
Cc1ccc(C)c(CSc2nnc(-c3cccs3)n2Cc2ccco2)c1,-,50,-,-
COc1cc(OC)c(-c2c3cc(O)c(=O)cc-3oc3cc(O)c(O)cc23)cc1OC,171,-,-,+
CC(NC(=O)CN1c2cccc3cccc(c23)S1(=O)=O)c1ccccc1 (stereo not drawn),-,-,-,-
CSc1ccc(OC2(C)CCN(Cc3ccc(OC(F)(F)F)cc3)C2)cc1 (stereo not drawn),.,.,-,-
CCOc1ccc(OCCSc2nc(N)cc(=O)[nH]2)cc1,-,59,-,-
CC1(C(=O)NS(=O)(=O)c2ccccc2C(F)(F)F)CCN1C(=O)C1CCCCC1 (stereo not drawn),.,.,-,-
CC1(c2ccc(OC(F)F)cc2)NC(=O)N(CC(=O)Nc2cccnc2Cl)C1=O (stereo not drawn),96,-,-,-
Cc1ccc(C)n1NC(=O)c1ccccc1O,-,80,-,-
C#CCOCCOCCOCCNc1nc(N2CCN(C(=O)CCCCCCCCCCNC(=O)[C@H](CCCCN)n3cc(CCO)nn3)CC2)nc(N2CCN(C(=O)CCCCCCCCCCNC(=O)[C@H](CCCN=C(N)N)n3cc(C[C@@H](C)CC)nn3)CC2)n1,-,-,.,.
COc1ccc(CNC(=S)Nc2cccc(C)c2C)cc1,-,52,-,-
CCCC(=O)N1CCOCC1c1cc(C(=O)Nc2ccccc2)no1 (stereo not drawn),.,.,-,-
COC(=O)C1CN(Cc2cn(Cc3ccc(OC)cc3)nn2)CCS(=O)(=O)N1Cc1ccc(OC)cc1 (stereo not drawn),.,.,-,-
